In ChEMBL document CHEMBL5252523, “Searching for New Leads for Tuberculosis: Design, Synthesis, and Biological Evaluation of Novel 2-Quinolin-4-yloxyacetamides” (J Med Chem, 2016):
In brackets after ≈: the same amount, converted by molar mass.

system: Mycobacterium tuberculosis; assay: Antimycobacterial activity against Mycobacterium tuberculosis H37Rv ATCC 25618 assessed as inhibition of microbial growth incubated for 6 days by resazurin based assay; type: functional; details: H37Rv ATCC 25618, 144 h, time 6 day
Summary of the method: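 Ten two-fold dilutions made in neat DMSO, tested in Middlebrook 7H9 with the H37Rv inoculum. Controls: isoniazid from 4 μg/ml as positive control; rifampicin 1 μM as no-growth control. Plates sat sealed at 37 °C without shaking for 6 days.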

Compound | MIC [µM]
COc1ccc2nc(C)cc(OCC(=O)NNC(=O)c3ccncc3)c2c1 | 62
COc1ccc2nc(C)cc(OCC(=O)Nc3cc(F)cc(F)c3)c2c1 | 3
COc1ccc2nc(C)cc(OCC(=O)N(C)c3cc(C)cc(C)c3)c2c1 | 109
COc1ccc2nc(C)cc(OCC(=O)Nc3ccc(Cl)cc3Cl)c2c1 | 2
COc1ccc2nc(C)cc(OCC(=O)Nc3cc(C)ccc3OC)c2c1 | 2.5
Cc1cc(C)cc(NC(=O)COc2cc(C)nc3ccc(C)cc23)c1 | 3.9
COc1ccc2nc(C)cc(OCCNc3cc(C)cc(C)c3)c2c1 | 32
COc1ccc2nc(C)cc(OCC(=O)Nc3cc(C)ccc3C)c2c1 | 8

system: not listed separately; assay: Cytotoxicity against human HepG2 cells assessed as cell growth inhibition incubated for 48 hrs by CellTiter-Glo reagent based analysis; type: toxicity; details: not given
Summary of the method: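 HepG2 cells kept in Eagle's MEM with 10% heat-inactivated FBS, 1% NEAA and penicillin/streptomycin, seeded at ~3000 cells/well onto pre-dispensed compound. Incubation was 48 h at 37 °C, 5% CO2. Plates were equilibrated to room temperature, CellTiter-Glo was added, and ATP luminescence was read after 10 min as the viability read-out.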

Compound | IC50 at 48 h [µM]
COc1ccc2nc(C)cc(OCC(=O)NNC(=O)c3ccncc3)c2c1 | > 100
COc1ccc2nc(C)cc(OCC(=O)Nc3cc(F)cc(F)c3)c2c1 | > 100
COc1ccc2nc(C)cc(OCC(=O)N(C)c3cc(C)cc(C)c3)c2c1 | 50.1
COc1ccc2nc(C)cc(OCC(=O)Nc3ccc(Cl)cc3Cl)c2c1 | > 100
COc1ccc2nc(C)cc(OCC(=O)Nc3cc(C)ccc3OC)c2c1 | > 100
Cc1cc(C)cc(NC(=O)COc2cc(C)nc3ccc(C)cc23)c1 | 15.8
COc1ccc2nc(C)cc(OCCNc3cc(C)cc(C)c3)c2c1 | 31.6
COc1ccc2nc(C)cc(OCC(=O)Nc3cc(C)ccc3C)c2c1 | > 100

system: not listed separately; assay: Artificial membrane permeability of the compound incubated for 3 hrs by HPLC analysis; type: ADME; details: PAMPA, read-out: permeability

Compound | Papp at 3 h [×10⁻⁶ cm/s]
COc1ccc2nc(C)cc(OCC(=O)NNC(=O)c3ccncc3)c2c1 | 3.3
COc1ccc2nc(C)cc(OCC(=O)N(C)c3cc(C)cc(C)c3)c2c1 | 30
Cc1cc(C)cc(NC(=O)COc2cc(C)nc3ccc(C)cc23)c1 | 52
COc1ccc2nc(C)cc(OCCNc3cc(C)cc(C)c3)c2c1 | 19
COc1ccc2nc(C)cc(OCC(=O)Nc3cc(C)ccc3C)c2c1 | 81

system: not listed separately; assay: Kinetic aqueous solubility of compound in phosphate buffer at pH 7.4 incubated for 1 hrs by CLND assay; type: physicochemical; details: read-out: Kinetic_solubility

Compound | solubility kinetic at 1 h [µM]
COc1ccc2nc(C)cc(OCC(=O)NNC(=O)c3ccncc3)c2c1 | ≥ 375
COc1ccc2nc(C)cc(OCC(=O)Nc3cc(F)cc(F)c3)c2c1 | 13 (≈ 4.66 µg/mL)
COc1ccc2nc(C)cc(OCC(=O)N(C)c3cc(C)cc(C)c3)c2c1 | 373 (≈ 136 µg/mL)
COc1ccc2nc(C)cc(OCC(=O)Nc3ccc(Cl)cc3Cl)c2c1 | 20.5 (≈ 8.02 µg/mL)
COc1ccc2nc(C)cc(OCC(=O)Nc3cc(C)ccc3OC)c2c1 | 9.5 (≈ 3.48 µg/mL)
Cc1cc(C)cc(NC(=O)COc2cc(C)nc3ccc(C)cc23)c1 | 83 (≈ 27.8 µg/mL)
COc1ccc2nc(C)cc(OCCNc3cc(C)cc(C)c3)c2c1 | 33 (≈ 11.1 µg/mL)
COc1ccc2nc(C)cc(OCC(=O)Nc3cc(C)ccc3C)c2c1 | 45.5 (≈ 15.9 µg/mL)

system: not listed separately; assay: Microsomal stability in mouse liver microsomes assessed as half life at 0.5 uM preincubated followed by NADPH addition and measured upto 30 mins by LC-MS/MS analysis; type: ADME, Microsome; details: not given

Compound | half-life at 0.5 µM [min]
Cc1cc(C)cc(NC(=O)COc2cc(C)nc3ccc(C)cc23)c1 | < 5
COc1ccc2nc(C)cc(OCCNc3cc(C)cc(C)c3)c2c1 | < 5
COc1ccc2nc(C)cc(OCC(=O)Nc3cc(C)ccc3C)c2c1 | < 5
Cc1ncc2n1-c1ccc(Cl)cc1C(c1ccccc1F)=NC2 [MIDAZOLAM] | < 5

system: not listed separately; assay: Microsomal stability in human liver microsomes assessed as half life at 0.5 uM preincubated followed by NADPH addition and measured upto 30 mins by LC-MS/MS analysis; type: ADME, Microsome; details: not given

Compound | half-life at 0.5 µM [min]
Cc1cc(C)cc(NC(=O)COc2cc(C)nc3ccc(C)cc23)c1 | > 30
COc1ccc2nc(C)cc(OCCNc3cc(C)cc(C)c3)c2c1 | > 30
COc1ccc2nc(C)cc(OCC(=O)Nc3cc(C)ccc3C)c2c1 | 24
Cc1ncc2n1-c1ccc(Cl)cc1C(c1ccccc1F)=NC2 [MIDAZOLAM] | 9

system: not listed separately; assay: Chromatographic hydrophobicity index, log D of the compound in phosphate buffer at pH 7.4 by UV-HPLC analysis; type: physicochemical; details: not given

Compound | chromatographic logD
COc1ccc2nc(C)cc(OCC(=O)NNC(=O)c3ccncc3)c2c1 | 1.48
COc1ccc2nc(C)cc(OCC(=O)Nc3cc(F)cc(F)c3)c2c1 | 5.13
COc1ccc2nc(C)cc(OCC(=O)N(C)c3cc(C)cc(C)c3)c2c1 | 5.47
COc1ccc2nc(C)cc(OCC(=O)Nc3ccc(Cl)cc3Cl)c2c1 | 6.4
COc1ccc2nc(C)cc(OCC(=O)Nc3cc(C)ccc3OC)c2c1 | 5.65
Cc1cc(C)cc(NC(=O)COc2cc(C)nc3ccc(C)cc23)c1 | 5.95
COc1ccc2nc(C)cc(OCCNc3cc(C)cc(C)c3)c2c1 | 6.93
COc1ccc2nc(C)cc(OCC(=O)Nc3cc(C)ccc3C)c2c1 | 5.05

system: Mycobacterium tuberculosis; assay: Antimycobacterial activity against Mycobacterium tuberculosis H37Rv ATCC 25618 expressing pATB45luc infected in PMA-stimulated human THP-1 cells assessed as inhibition of intracellular bacterial growth incubated for 4 days by BrightGlo luciferase assay; type: functional, organism-based; details: H37Rv ATCC 25618, THP-1, 96 h
Summary of the method: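 THP-1 cells grown in RPMI-1640 with 10% FBS, 1 mM pyruvate and 2 mM L-glutamine. Cells were PMA-differentiated (40 ng/ml) while infected with single-cell Mtb H37Rv-pATB45luc at MOI 1:1 for 4 h at 37 °C in a roller bottle, then washed four times. About 10000 cells/well were added onto pre-dispensed compound (max DMSO 0.5%) and incubated 4 days at 37 °C. Luciferase luminescence was read; IC50/IC90 came from nonlinear regression of dose-response curves.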

Compound | IC50 [µM]
COc1ccc2nc(C)cc(OCC(=O)Nc3cc(F)cc(F)c3)c2c1 | 0.4
COc1ccc2nc(C)cc(OCC(=O)Nc3ccc(Cl)cc3Cl)c2c1 | 0.79
COc1ccc2nc(C)cc(OCC(=O)Nc3cc(C)ccc3OC)c2c1 | 0.16

same assay, conditions: H37Rv ATCC 25618, THP-1, 96 h, time 4 day

Compound | IC90 [µM]
COc1ccc2nc(C)cc(OCC(=O)Nc3cc(F)cc(F)c3)c2c1 | 2.51
COc1ccc2nc(C)cc(OCC(=O)Nc3ccc(Cl)cc3Cl)c2c1 | > 50
COc1ccc2nc(C)cc(OCC(=O)Nc3cc(C)ccc3OC)c2c1 | 0.63

system: not listed separately; assay: Stability of compound in CD1 mouse blood assessed as half life at 0.5 uM incubated upto 240 mins by LC-MS/MS analysis; type: ADME, tissue-based; details: not given
Summary of the method: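 Fresh CD1 mouse whole blood collected in EDTA tubes and spiked with compound. Three 300 μl aliquots were incubated at 37 °C. Supernatants were analysed by LC-MS/MS; analyte/internal standard ratios were normalised to time zero as % remaining, and half-life was taken from ln plots of % remaining.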

Compound | half-life at 0.5 µM [min]
Cc1cc(C)cc(NC(=O)COc2cc(C)nc3ccc(C)cc23)c1 | < 5
COc1ccc2nc(C)cc(OCCNc3cc(C)cc(C)c3)c2c1 | > 120
COc1ccc2nc(C)cc(OCC(=O)Nc3cc(C)ccc3C)c2c1 | < 5

system: not listed separately; assay: Stability of compound in CD1 mouse blood at 0.5 uM incubated upto 240 mins in presence of NaF pretreatment by LC-MS/MS analysis; type: ADME, tissue-based; details: 4 h

Compound | Stability
COc1ccc2nc(C)cc(OCCNc3cc(C)cc(C)c3)c2c1 | Stable

molecular target: Voltage-gated inwardly rectifying potassium channel KCNH2 (Homo sapiens, UniProt Q12809); assay: Inhibition of human ERG; type: toxicity; details: not given
Sequence (Q12809 whole entry): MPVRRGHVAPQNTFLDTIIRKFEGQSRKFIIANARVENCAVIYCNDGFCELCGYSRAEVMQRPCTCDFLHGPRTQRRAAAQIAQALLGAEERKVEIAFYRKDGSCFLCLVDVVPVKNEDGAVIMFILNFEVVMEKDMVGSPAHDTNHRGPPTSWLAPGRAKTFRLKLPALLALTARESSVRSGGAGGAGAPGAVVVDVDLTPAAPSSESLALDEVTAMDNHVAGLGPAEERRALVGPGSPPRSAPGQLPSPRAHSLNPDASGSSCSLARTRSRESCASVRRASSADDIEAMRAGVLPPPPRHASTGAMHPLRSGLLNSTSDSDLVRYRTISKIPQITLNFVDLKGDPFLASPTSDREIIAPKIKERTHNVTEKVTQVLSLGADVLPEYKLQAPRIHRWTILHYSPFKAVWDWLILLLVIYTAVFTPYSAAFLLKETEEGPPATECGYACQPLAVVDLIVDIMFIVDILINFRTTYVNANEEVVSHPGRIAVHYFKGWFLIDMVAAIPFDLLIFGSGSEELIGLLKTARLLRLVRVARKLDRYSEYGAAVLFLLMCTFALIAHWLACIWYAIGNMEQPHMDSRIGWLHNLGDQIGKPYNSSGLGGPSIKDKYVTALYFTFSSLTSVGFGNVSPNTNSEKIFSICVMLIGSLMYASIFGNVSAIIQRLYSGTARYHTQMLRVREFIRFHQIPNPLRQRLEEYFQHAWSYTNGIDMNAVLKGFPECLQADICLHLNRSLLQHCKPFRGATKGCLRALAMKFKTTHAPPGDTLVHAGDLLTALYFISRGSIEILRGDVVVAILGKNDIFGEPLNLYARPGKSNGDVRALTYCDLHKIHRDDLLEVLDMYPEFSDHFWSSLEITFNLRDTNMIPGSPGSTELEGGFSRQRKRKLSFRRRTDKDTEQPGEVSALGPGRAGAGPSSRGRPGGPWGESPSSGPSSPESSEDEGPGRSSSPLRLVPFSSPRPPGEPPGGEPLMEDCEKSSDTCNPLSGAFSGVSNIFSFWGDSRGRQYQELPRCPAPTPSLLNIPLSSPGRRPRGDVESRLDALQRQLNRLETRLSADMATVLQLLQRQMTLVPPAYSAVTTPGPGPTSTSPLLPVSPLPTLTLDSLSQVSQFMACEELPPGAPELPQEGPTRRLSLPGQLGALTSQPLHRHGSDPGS

Compound | IC50 [µM]
COc1ccc2nc(C)cc(OCC(=O)Nc3cc(C)ccc3OC)c2c1 | 5.01
